Measured values reported in ChEMBL document CHEMBL4229410, “Facile construction of fused benzimidazole-isoquinolinones that induce cell-cycle arrest and apoptosis in colorectal cancer cells” (Bioorg Med Chem, 2018).
Activity calls are given as the source filed them. The rule behind the calls is not given here.

Experiments:
SW-620 [1] = experiment: Effect on total 4EBP1 expression in human SW620 cells up to 75 uM after 48 hrs by Western blot analysis; type: ADME, cell-based; details: sw-620, 48 h
Summary of the method: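 HT29 or SW620 cells were treated at 0, 25, 50 and 75 μM for 48 h and lysed in RIPA with protease and phosphatase inhibitors. Protein was quantified by BCA. 50 μg lysate was run on 8–15% SDS-PAGE and transferred to PVDF. Blocking was 5% BSA/TBST for 2 h; primary antibodies were applied overnight at 4 °C, then HRP secondary 1 h at room temperature.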

Focal adhesion kinase 1 = Focal adhesion kinase 1 (Homo sapiens, UniProt Q05397); experiment: Binding affinity to human FAK (D402 to R696 residues) expressed in bacterial expression system by KINOMEscan assay
[2] = molecular target: Receptor tyrosine-protein kinase erbB-2 (Homo sapiens, UniProt P04626); experiment: Inhibition of human ERBB2 (K646 to V1225 residues) expressed in mammalian expression system assessed as residual activity at 5 uM by KINOMEscan assay relative to control
Chain of Receptor tyrosine-protein kinase erbB-2 (P04626 whole entry, the tested form may be a part): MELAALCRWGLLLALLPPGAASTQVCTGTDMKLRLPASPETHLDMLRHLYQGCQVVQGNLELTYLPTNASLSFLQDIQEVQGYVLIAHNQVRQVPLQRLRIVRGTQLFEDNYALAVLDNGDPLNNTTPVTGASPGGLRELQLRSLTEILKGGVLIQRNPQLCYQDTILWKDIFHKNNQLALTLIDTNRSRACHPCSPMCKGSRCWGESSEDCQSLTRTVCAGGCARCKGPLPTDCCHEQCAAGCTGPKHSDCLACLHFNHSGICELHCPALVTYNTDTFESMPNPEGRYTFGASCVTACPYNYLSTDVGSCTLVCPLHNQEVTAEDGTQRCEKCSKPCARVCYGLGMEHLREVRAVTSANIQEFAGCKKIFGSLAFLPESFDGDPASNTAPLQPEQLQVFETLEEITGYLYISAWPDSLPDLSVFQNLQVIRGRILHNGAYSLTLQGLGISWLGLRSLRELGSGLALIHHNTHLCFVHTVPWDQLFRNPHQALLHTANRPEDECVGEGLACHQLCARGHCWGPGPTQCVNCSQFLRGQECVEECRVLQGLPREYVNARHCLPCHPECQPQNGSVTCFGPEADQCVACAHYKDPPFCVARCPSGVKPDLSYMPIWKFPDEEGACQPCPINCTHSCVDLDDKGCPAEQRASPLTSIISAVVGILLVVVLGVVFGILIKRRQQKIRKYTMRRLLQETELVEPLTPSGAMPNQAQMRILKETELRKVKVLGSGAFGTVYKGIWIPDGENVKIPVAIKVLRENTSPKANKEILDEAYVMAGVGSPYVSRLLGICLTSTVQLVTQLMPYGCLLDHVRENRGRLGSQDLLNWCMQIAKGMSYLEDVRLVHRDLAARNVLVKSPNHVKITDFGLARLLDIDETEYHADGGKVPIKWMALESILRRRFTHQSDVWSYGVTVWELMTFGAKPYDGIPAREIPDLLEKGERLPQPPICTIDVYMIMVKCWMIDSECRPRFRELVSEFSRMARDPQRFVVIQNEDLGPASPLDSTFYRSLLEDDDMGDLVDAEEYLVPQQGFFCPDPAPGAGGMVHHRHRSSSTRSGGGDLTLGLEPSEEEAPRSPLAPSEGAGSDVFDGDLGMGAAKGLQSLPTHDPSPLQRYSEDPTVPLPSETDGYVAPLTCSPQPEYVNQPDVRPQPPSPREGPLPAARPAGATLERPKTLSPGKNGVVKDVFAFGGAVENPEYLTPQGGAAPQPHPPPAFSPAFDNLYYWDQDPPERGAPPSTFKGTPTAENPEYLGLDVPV

[3] = tested on: Serine/threonine-protein kinase B-raf (Homo sapiens), P15056 [V600E]; experiment: Inhibition of human BRAF (S429 to E741 residues) V600E mutant expressed in mammalian expression system assessed as residual activity at 5 uM by KINOMEscan assay relative to control
SW-620 [4] = experiment: Induction of apoptosis in human SW620 cells assessed as increase in PARP activation after 48 hrs by Western blot analysis; type: functional, cell-based
[5] = molecular target: Phosphatidylinositol 4,5-bisphosphate 3-kinase catalytic subunit gamma isoform (Homo sapiens, UniProt P48736); experiment: Inhibition of human PIK3CG (S144 to A1102 residues) expressed in mammalian expression system assessed as residual activity at 5 uM by KINOMEscan assay relative to control
Aurora kinase B = Aurora kinase B (Homo sapiens, UniProt Q96GD4); experiment: Inhibition of human AURKB (D25 to A303 residues) expressed in mammalian expression system assessed as residual activity at 5 uM by KINOMEscan assay relative to control
Ephrin type-A receptor 2 = Ephrin type-A receptor 2 (Homo sapiens, UniProt P29317); experiment: Inhibition of human EPHA2 (T593 to V891 residues) expressed in bacterial expression system assessed as residual activity at 5 uM by KINOMEscan assay relative to control
[6] = molecular target: T1, Serine/threonine-protein kinase pim-2 (Homo sapiens, UniProt Q9P1W9); experiment: Inhibition of human PIM2 (M1 to E291 residues) expressed in bacterial expression system assessed as residual activity at 5 uM by KINOMEscan assay relative to control
Target sequence in this assay (Q9P1W9 whole entry, looked up, the tested form may be a part): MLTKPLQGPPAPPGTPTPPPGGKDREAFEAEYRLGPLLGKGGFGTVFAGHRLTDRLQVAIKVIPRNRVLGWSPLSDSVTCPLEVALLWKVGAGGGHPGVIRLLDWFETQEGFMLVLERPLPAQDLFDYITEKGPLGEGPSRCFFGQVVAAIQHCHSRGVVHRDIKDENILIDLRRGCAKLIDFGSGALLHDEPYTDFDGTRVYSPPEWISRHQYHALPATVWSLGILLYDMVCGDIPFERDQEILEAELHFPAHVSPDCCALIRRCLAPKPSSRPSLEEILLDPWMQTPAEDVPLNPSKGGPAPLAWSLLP

[7] = molecular target: Rho-associated protein kinase 2 (Homo sapiens, UniProt O75116); experiment: Inhibition of human ROCK2 (M1 to T431 residues) expressed in mammalian expression system assessed as residual activity at 5 uM by KINOMEscan assay relative to control
Chain of Rho-associated protein kinase 2 (O75116 whole entry, looked up, the tested form may be a part): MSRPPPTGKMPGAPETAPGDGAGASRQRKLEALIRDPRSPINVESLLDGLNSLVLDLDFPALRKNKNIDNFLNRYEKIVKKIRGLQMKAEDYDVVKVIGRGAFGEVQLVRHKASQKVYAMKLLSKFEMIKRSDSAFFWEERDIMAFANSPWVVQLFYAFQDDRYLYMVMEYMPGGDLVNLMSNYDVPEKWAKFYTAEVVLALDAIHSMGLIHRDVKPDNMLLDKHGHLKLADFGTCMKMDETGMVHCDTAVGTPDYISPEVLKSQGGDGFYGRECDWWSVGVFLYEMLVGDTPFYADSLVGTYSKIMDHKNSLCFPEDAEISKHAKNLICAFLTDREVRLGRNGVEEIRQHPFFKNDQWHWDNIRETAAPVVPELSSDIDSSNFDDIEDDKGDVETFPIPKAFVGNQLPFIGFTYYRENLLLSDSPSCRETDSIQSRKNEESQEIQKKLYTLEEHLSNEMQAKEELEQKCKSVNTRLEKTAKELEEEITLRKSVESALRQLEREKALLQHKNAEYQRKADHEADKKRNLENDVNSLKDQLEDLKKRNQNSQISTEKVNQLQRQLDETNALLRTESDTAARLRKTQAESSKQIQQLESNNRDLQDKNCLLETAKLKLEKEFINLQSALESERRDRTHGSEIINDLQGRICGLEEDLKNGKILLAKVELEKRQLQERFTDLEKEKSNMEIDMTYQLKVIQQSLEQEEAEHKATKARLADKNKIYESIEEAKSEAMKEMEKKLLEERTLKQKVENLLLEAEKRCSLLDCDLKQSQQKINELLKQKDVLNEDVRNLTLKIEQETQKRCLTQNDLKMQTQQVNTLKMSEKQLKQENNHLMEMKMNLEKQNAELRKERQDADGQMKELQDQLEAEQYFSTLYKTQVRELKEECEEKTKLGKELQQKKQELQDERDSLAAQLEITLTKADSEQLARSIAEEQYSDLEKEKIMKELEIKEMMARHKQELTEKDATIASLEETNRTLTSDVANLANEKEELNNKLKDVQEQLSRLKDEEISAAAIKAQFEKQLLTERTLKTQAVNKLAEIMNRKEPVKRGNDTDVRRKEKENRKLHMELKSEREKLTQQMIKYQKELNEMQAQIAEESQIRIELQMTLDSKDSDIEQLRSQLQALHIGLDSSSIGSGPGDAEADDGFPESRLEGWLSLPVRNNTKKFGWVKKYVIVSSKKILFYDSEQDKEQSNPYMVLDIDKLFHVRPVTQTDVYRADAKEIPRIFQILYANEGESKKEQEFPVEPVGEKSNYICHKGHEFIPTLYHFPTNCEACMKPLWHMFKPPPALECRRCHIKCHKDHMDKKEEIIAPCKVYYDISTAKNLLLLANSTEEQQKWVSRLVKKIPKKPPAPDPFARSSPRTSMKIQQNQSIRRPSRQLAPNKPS

HT-29 [8] = experiment: Inhibition of PI3K in human HT-29 cells assessed as reduction in AKT phosphorylation at S473 residue up to 75 uM after 48 hrs by Western blot analysis; type: cell-based
HT-29 [9] = experiment: Cell cycle arrest in human HT-29 cells assessed as accumulation at S-phase at 25 uM after 48 hrs by propidium iodide staining based flow cytometry (reference value: 37.82%); type: functional
[10] = molecular target: Mitogen-activated protein kinase kinase kinase 9 (Homo sapiens, UniProt P80192); experiment: Binding affinity to human MLK1 (V88 to W426 residues) expressed in bacterial expression system by KINOMEscan assay
[11] = molecular target: RAC-alpha serine/threonine-protein kinase (Homo sapiens, UniProt P31749); experiment: Binding affinity to human AKT1 expressed in bacterial expression system by KINOMEscan assay
Chain of RAC-alpha serine/threonine-protein kinase (P31749 whole entry, the tested form may be a part): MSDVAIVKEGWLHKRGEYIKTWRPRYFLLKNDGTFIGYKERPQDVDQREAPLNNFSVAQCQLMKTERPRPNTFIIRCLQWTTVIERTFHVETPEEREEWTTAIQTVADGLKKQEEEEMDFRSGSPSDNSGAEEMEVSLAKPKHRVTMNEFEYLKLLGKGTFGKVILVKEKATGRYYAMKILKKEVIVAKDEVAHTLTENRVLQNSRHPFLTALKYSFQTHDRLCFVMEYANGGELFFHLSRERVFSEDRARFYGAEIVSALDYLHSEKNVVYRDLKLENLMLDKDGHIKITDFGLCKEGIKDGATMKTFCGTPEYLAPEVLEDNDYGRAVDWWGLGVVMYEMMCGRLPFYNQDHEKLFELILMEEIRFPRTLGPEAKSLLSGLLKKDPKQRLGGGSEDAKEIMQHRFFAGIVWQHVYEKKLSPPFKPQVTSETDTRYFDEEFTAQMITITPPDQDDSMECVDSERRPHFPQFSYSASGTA

[12] = molecular target: Tyrosine-protein kinase JAK3 (Homo sapiens, UniProt P52333); experiment: Binding affinity to human JAK3 JH1 catalytic domain (I781 to S1124 residues) expressed in mammalian expression system by KINOMEscan assay
[13] = molecular target: T2, Mitogen-activated protein kinase 8 (Homo sapiens, UniProt P45983); experiment: Binding affinity to full length human JNK1 (M1 to Q384 residues) expressed in mammalian expression system by KINOMEscan assay
T2 sequence (P45983 whole entry, the tested form may be a part): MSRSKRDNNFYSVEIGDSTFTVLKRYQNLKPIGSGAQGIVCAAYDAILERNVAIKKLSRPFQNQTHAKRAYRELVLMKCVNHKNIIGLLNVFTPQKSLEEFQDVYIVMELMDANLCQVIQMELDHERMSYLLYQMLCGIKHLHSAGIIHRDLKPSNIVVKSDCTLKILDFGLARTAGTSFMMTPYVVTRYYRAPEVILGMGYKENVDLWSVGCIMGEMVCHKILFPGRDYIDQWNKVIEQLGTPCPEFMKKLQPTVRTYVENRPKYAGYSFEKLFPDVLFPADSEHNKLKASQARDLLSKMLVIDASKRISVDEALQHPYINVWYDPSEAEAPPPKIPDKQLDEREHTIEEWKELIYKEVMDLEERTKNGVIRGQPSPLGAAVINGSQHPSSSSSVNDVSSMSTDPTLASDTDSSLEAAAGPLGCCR

HT-29 [14] = experiment: Induction of apoptosis in human HT-29 cells assessed as live cells at 50 uM after 48 hrs by Annexin-V-FITC/propidium iodide staining based flow cytometry (reference value: 93.2%); type: functional
[15] = molecular target: T2, Mitogen-activated protein kinase 8; experiment: Inhibition of full length human JNK1 (M1 to Q384 residues) expressed in mammalian expression system assessed as residual activity at 5 uM by KINOMEscan assay relative to control
[16] = molecular target: Serine/threonine-protein kinase PAK 1 (Homo sapiens, UniProt Q13153); experiment: Binding affinity to human PAK1 (S149 to H545 residues) expressed in bacterial expression system by KINOMEscan assay
TGF-beta receptor type-1 = TGF-beta receptor type-1 (Homo sapiens, UniProt P36897); experiment: Binding affinity to human TGFBR1 (D179 to M503 residues) expressed in bacterial expression system by KINOMEscan assay
SW-620 [17] = experiment: Upregulation of p21 expression in human SW620 cells after 48 hrs by Western blot analysis; type: functional, cell-based
[18] = molecular target: ALK tyrosine kinase receptor (Homo sapiens, UniProt Q9UM73); experiment: Binding affinity to human ALK (I1088 to E1409 residues) expressed in mammalian expression system by KINOMEscan assay
[19] = molecular target: RAF proto-oncogene serine/threonine-protein kinase (Homo sapiens, UniProt P04049); experiment: Binding affinity to human RAF1 (I330 to T640 residues) expressed in bacterial expression system by KINOMEscan assay
HT-29 [20] = experiment: Antiproliferative activity against human HT-29 cells after 48 hrs by BrdU/DAPI staining based immunofluorescence assay; type: functional, cell-based
Summary of the method: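 Cells seeded at 20,000 per well after reaching 80% confluence; exposed 48 h to 0, 25, 50, 75 μM, then 10 μM BrdU for 2 h. Paraformaldehyde fixation, 2 M HCl 30 min, 10% goat serum block, anti-BrdU primary overnight at 4 °C, secondary 120 min at room temperature, DAPI 300 nM. Fluorescence microscopy; percent BrdU-positive nuclei, mean ± SD of three independent experiments.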

[21] = molecular target: Serine/threonine-protein kinase pim-3 (Homo sapiens, UniProt Q86V86); experiment: Inhibition of human PIM3 (G16 to A317 residues) expressed in bacterial expression system assessed as residual activity at 5 uM by KINOMEscan assay relative to control
SW-620 [22] = experiment: Induction of apoptosis in human SW620 cells assessed as reduction in BCL2 expression after 48 hrs by Western blot analysis; type: functional, cell-based
[23] = molecular target: MAP/microtubule affinity-regulating kinase 3 (Homo sapiens, UniProt P27448); experiment: Binding affinity to full length human MARK3 (M1 to L729 residues) expressed in bacterial expression system by KINOMEscan assay
Chain of MAP/microtubule affinity-regulating kinase 3 (P27448 whole entry, the tested form may be a part): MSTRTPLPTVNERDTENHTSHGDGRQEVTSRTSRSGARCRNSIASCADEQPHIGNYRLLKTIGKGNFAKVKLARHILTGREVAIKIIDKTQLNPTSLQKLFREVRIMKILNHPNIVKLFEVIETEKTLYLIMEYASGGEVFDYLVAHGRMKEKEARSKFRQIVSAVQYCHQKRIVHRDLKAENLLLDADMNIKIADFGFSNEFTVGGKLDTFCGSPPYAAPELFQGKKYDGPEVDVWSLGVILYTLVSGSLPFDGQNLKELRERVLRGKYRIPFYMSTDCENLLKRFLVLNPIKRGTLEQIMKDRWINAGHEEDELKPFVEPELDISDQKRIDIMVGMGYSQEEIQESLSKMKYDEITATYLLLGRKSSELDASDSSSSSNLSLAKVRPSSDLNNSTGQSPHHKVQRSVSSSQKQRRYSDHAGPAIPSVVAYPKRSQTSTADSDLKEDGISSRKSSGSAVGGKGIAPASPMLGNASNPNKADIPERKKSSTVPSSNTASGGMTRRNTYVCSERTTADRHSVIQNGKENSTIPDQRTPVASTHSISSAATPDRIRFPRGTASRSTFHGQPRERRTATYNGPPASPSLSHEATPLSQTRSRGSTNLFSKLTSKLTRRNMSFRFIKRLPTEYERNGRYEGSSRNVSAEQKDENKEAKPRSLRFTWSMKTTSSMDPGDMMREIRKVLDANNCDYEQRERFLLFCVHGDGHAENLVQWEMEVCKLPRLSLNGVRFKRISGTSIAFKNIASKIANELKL

[24] = molecular target: T1, Serine/threonine-protein kinase pim-2; experiment: Binding affinity to human PIM2 (M1 to E291 residues) expressed in bacterial expression system by KINOMEscan assay
Target sequence in this assay (Q9P1W9 whole entry, the tested form may be a part): as the sequence (Q9P1W9 whole entry, looked up, the tested form may be a part) above

SW-620 [25] = experiment: Induction of apoptosis in human SW620 cells assessed as early apoptotic cells at 50 uM after 48 hrs by Annexin-V-FITC/propidium iodide staining based flow cytometry (reference value: 0.4%); type: functional

CC(C)CN(C(=O)c1cccnc1)c1c2ccccc2c(=O)n2c1[nH]c1ccccc12
Activity (SW-620 [1]): Non-Toxic
Kd (Focal adhesion kinase 1): ≥ 5 µM
Activity [2]: 97%
Activity [3]: 100%
Activity (SW-620 [4]): Dose-dependent effect
Activity [5]: 100%
Activity (Aurora kinase B): 92%
Activity (Ephrin type-A receptor 2): 100%
Activity [6]: 100%
Activity [7]: 80%
inhibition (HT-29 [8]): Active
Activity (HT-29 [9]): 37.2%
Kd [10]: ≥ 5 µM
Kd [11]: ≥ 5 µM
Kd [12]: ≥ 5 µM
Kd [13]: ≥ 5 µM
Activity (HT-29 [14]): 80.3%
Activity [15]: 69%
Kd [16]: ≥ 5 µM
Kd (TGF-beta receptor type-1): ≥ 5 µM
Activity (SW-620 [17]): Dose-dependent effect
Kd [18]: ≥ 5 µM
Kd [19]: ≥ 5 µM
Activity (HT-29 [20]): Dose-dependent effect
Activity [21]: 100%
Activity (SW-620 [22]): Dose-dependent effect
Kd [23]: ≥ 5 µM
Kd [24]: ≥ 5 µM
Activity (SW-620 [25]): 0.6%
